Source: ChEMBL document CHEMBL2040714, “Synthesis of methylated quercetin derivatives and their reversal activities on P-gp- and BCRP-mediated multidrug resistance tumour cells” (Eur J Med Chem, 2012)

target: T1, Broad substrate specificity ATP-binding cassette transporter ABCG2 (Homo sapiens, UniProt Q9UNQ0); test: Reversal of BCRP-mediated drug resistant in human HEK293/R2 cells assessed as potentiation of topotecan-induced cytotoxicity at 1 uM after 5 days by MTS assay; format: cell-based; conditions: hek293/r2, 120 h
T1 sequence (Q9UNQ0 whole entry): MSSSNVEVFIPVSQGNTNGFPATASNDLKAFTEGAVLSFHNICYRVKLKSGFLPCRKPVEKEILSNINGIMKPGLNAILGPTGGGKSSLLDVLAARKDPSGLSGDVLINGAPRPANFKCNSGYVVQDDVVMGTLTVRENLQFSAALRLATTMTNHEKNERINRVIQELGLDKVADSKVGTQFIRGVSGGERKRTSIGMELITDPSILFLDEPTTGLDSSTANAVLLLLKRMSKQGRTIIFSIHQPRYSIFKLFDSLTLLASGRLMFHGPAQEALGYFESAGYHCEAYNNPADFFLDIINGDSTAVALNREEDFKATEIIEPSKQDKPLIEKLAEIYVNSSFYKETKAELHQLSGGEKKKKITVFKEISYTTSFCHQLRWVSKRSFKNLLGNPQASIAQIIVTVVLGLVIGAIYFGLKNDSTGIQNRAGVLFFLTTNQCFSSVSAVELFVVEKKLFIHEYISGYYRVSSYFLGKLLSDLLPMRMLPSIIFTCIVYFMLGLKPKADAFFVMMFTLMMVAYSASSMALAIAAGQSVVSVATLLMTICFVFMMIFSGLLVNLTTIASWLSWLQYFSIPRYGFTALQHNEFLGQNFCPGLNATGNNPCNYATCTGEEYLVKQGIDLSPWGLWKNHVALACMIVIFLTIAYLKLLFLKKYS

SMILES | fold change (FC)
COc1cc(OC)c2c(=O)c(O[C@@H]3O[C@H](CO[C@@H]4O[C@@H](C)[C@H](OC)[C@@H](OC)[C@H]4OC)[C@@H](OC)[C@H](OC)[C@H]3OC)c(-c3ccc(OC)c(OC)c3)oc2c1 | 1.5
COc1cc(OC)c2c(=O)c(OC(=O)c3cc(OC)c(OC)c(OC)c3)c(-c3ccc(OC)c(OC)c3)oc2c1 | 5.8
COc1cc(OC)c2c(=O)c(OCCOC(=O)c3ccc(OC)c(OC)c3)c(-c3ccc(OC)c(OC)c3)oc2c1 | 4.6
COc1cc(OC)c2c(=O)c(OCCn3cnc4c(N)ncnc43)c(-c3ccc(OC)c(OC)c3)oc2c1 | 1.2
COc1cc(OC)c2c(=O)c(OCCn3cnc4c(=O)n(C)c(=O)n(C)c43)c(-c3ccc(OC)c(OC)c3)oc2c1 | 1.4
COc1cc(OC)c2c(=O)c(OCCOc3cc4c(Nc5ccc(F)c(Cl)c5)ncnc4cc3OC)c(-c3ccc(OC)c(OC)c3)oc2c1 | 4.3
COc1cc(O)c2c(=O)c(OC)c(-c3ccc(OC)c(OC)c3)oc2c1 [RETUSIN] | 13

test system: not listed separately; test: Cytotoxicity against multidrug resistant human LCC6MDR cells after 5 days by MTS assay; conditions: 120 h

SMILES | IC50
O=c1c(O)c(-c2ccc(O)c(O)c2)oc2cc(O)cc(O)c12 [QUERCETIN] | > 100 µM
COc1cc(OC)c2c(=O)c(O[C@@H]3O[C@H](CO[C@@H]4O[C@@H](C)[C@H](OC)[C@@H](OC)[C@H]4OC)[C@@H](OC)[C@H](OC)[C@H]3OC)c(-c3ccc(OC)c(OC)c3)oc2c1 | > 100 µM
COc1cc(OC)c2c(=O)c(OC(=O)c3cc(OC)c(OC)c(OC)c3)c(-c3ccc(OC)c(OC)c3)oc2c1 | 87.4 µM
COc1cc(OC)c2c(=O)c(OCCOC(=O)c3ccc(OC)c(OC)c3)c(-c3ccc(OC)c(OC)c3)oc2c1 | > 100 µM
COc1cc(OC)c2c(=O)c(OCCn3cnc4c(N)ncnc43)c(-c3ccc(OC)c(OC)c3)oc2c1 | > 100 µM
COc1cc(OC)c2c(=O)c(OCCn3cnc4c(=O)n(C)c(=O)n(C)c43)c(-c3ccc(OC)c(OC)c3)oc2c1 | > 100 µM
COc1cc(OC)c2c(=O)c(OCCOc3cc4c(Nc5ccc(F)c(Cl)c5)ncnc4cc3OC)c(-c3ccc(OC)c(OC)c3)oc2c1 | > 100 µM
COc1cc(O)c2c(=O)c(OC)c(-c3ccc(OC)c(OC)c3)oc2c1 [RETUSIN] | > 100 µM

target: Multidrug resistance-associated protein 1 (Homo sapiens, UniProt P33527); test: Reversal of MRP1-mediated drug resistant in human 2008/MRP1 cells assessed as potentiation of doxorubicin-induced cytotoxicity at 1 uM after 5 days by MTS assay; format: cell-based; conditions: 2008/mrp1, 120 h
Sequence (P33527 whole entry): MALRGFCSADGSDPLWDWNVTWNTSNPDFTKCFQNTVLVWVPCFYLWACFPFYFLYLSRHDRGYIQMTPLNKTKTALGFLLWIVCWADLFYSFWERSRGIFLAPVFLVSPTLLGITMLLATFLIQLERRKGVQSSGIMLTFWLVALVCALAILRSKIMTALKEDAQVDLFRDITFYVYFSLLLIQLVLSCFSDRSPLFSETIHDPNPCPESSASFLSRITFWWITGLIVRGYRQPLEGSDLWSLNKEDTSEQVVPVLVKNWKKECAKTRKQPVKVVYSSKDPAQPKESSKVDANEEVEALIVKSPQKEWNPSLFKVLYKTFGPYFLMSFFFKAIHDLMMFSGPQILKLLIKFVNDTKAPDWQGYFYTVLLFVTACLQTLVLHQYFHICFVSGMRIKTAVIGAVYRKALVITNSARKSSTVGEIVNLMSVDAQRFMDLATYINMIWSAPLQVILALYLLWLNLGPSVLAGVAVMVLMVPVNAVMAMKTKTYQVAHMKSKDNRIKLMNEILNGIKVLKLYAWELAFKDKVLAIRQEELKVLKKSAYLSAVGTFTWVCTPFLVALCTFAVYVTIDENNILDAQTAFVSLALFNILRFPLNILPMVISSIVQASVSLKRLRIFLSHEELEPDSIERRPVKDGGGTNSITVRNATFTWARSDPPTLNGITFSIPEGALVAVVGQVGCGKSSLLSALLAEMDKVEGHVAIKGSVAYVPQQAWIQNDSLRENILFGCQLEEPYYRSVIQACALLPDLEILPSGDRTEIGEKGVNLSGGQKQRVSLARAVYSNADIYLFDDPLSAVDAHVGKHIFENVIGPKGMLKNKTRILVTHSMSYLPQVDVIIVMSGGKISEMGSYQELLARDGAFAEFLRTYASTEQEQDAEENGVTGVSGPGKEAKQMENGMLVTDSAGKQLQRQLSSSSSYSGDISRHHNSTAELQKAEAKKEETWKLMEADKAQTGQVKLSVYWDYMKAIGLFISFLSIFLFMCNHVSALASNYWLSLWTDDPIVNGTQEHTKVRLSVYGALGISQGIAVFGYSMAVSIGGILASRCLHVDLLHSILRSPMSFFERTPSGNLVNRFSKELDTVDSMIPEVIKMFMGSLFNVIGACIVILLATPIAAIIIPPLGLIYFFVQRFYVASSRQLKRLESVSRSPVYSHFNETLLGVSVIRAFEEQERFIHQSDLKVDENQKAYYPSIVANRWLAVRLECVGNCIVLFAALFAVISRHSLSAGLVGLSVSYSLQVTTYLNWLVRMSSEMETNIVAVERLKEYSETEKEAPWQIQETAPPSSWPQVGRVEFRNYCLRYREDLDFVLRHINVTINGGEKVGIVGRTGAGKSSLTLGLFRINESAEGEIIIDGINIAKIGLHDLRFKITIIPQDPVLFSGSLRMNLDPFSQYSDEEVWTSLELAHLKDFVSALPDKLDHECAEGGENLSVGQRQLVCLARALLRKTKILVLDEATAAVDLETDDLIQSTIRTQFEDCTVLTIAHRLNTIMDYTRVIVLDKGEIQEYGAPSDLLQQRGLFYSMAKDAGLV

SMILES | fold change (FC)
COc1cc(OC)c2c(=O)c(O[C@@H]3O[C@H](CO[C@@H]4O[C@@H](C)[C@H](OC)[C@@H](OC)[C@H]4OC)[C@@H](OC)[C@H](OC)[C@H]3OC)c(-c3ccc(OC)c(OC)c3)oc2c1 | 1.4
COc1cc(OC)c2c(=O)c(OC(=O)c3cc(OC)c(OC)c(OC)c3)c(-c3ccc(OC)c(OC)c3)oc2c1 | 0.9
COc1cc(OC)c2c(=O)c(OCCOC(=O)c3ccc(OC)c(OC)c3)c(-c3ccc(OC)c(OC)c3)oc2c1 | 1.2
COc1cc(OC)c2c(=O)c(OCCn3cnc4c(N)ncnc43)c(-c3ccc(OC)c(OC)c3)oc2c1 | 0.8
COc1cc(OC)c2c(=O)c(OCCn3cnc4c(=O)n(C)c(=O)n(C)c43)c(-c3ccc(OC)c(OC)c3)oc2c1 | 1
COc1cc(OC)c2c(=O)c(OCCOc3cc4c(Nc5ccc(F)c(Cl)c5)ncnc4cc3OC)c(-c3ccc(OC)c(OC)c3)oc2c1 | 1
COc1cc(O)c2c(=O)c(OC)c(-c3ccc(OC)c(OC)c3)oc2c1 [RETUSIN] | 0.7

test system: NCI/ADR-RES; test: Modulation of p-glycoprotein-mediated drug resistant in human MCF7/ADR cells assessed as increase of daunomycin accumulation at 100 uM; format: cell-based; conditions: not given

SMILES | Activity
COc1ccc(CCN(C)CCCC(C#N)(c2ccc(OC)c(OC)c2)C(C)C)cc1OC (centres undefined) | 229%
O=c1c(O)c(-c2ccc(O)c(O)c2)oc2cc(O)cc(O)c12 [QUERCETIN] | 202%

target: T1, Broad substrate specificity ATP-binding cassette transporter ABCG2; test: Reversal of BCRP-mediated drug resistant in human MCF7-MX100 cells assessed as potentiation of topotecan-induced cytotoxicity at 1 uM after 5 days by MTS assay; format: cell-based; conditions: mcf7-mx100, 120 h

SMILES | fold change (FC)
COc1cc(OC)c2c(=O)c(O[C@@H]3O[C@H](CO[C@@H]4O[C@@H](C)[C@H](OC)[C@@H](OC)[C@H]4OC)[C@@H](OC)[C@H](OC)[C@H]3OC)c(-c3ccc(OC)c(OC)c3)oc2c1 | 5.3
COc1cc(OC)c2c(=O)c(OC(=O)c3cc(OC)c(OC)c(OC)c3)c(-c3ccc(OC)c(OC)c3)oc2c1 | 9.6
COc1cc(OC)c2c(=O)c(OCCOC(=O)c3ccc(OC)c(OC)c3)c(-c3ccc(OC)c(OC)c3)oc2c1 | 6.7
COc1cc(OC)c2c(=O)c(OCCn3cnc4c(N)ncnc43)c(-c3ccc(OC)c(OC)c3)oc2c1 | 1.2
COc1cc(OC)c2c(=O)c(OCCn3cnc4c(=O)n(C)c(=O)n(C)c43)c(-c3ccc(OC)c(OC)c3)oc2c1 | 1.4
COc1cc(OC)c2c(=O)c(OCCOc3cc4c(Nc5ccc(F)c(Cl)c5)ncnc4cc3OC)c(-c3ccc(OC)c(OC)c3)oc2c1 | 1.2
COc1cc(O)c2c(=O)c(OC)c(-c3ccc(OC)c(OC)c3)oc2c1 [RETUSIN] | 19.3

test system: L929; test: Cytotoxicity against mouse L929 cells after 5 days by MTS assay; format: cell-based; conditions: L929, 120 h
Method in brief: (§1)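 Cells seeded in 96-well plates (6000/well for LCC6 and LCC6MDR) and exposed to a range of derivative concentrations, dissolved in DMSO at no more than 1% final, for 5 days at 37 °C. Viability read by MTS; IC50 taken from dose–response curves. Three repeats, mean ± SEM. LCC6 lines grown in DMEM with 10% heat-inactivated FBS; L929 is a mouse fibroblast line.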

SMILES | IC50
O=c1c(O)c(-c2ccc(O)c(O)c2)oc2cc(O)cc(O)c12 [QUERCETIN] | > 100 µM
COc1cc(OC)c2c(=O)c(O[C@@H]3O[C@H](CO[C@@H]4O[C@@H](C)[C@H](OC)[C@@H](OC)[C@H]4OC)[C@@H](OC)[C@H](OC)[C@H]3OC)c(-c3ccc(OC)c(OC)c3)oc2c1 | > 100 µM
COc1cc(OC)c2c(=O)c(OC(=O)c3cc(OC)c(OC)c(OC)c3)c(-c3ccc(OC)c(OC)c3)oc2c1 | 74.1 µM
COc1cc(OC)c2c(=O)c(OCCOC(=O)c3ccc(OC)c(OC)c3)c(-c3ccc(OC)c(OC)c3)oc2c1 | > 100 µM
COc1cc(OC)c2c(=O)c(OCCn3cnc4c(N)ncnc43)c(-c3ccc(OC)c(OC)c3)oc2c1 | > 100 µM
COc1cc(OC)c2c(=O)c(OCCn3cnc4c(=O)n(C)c(=O)n(C)c43)c(-c3ccc(OC)c(OC)c3)oc2c1 | > 100 µM
COc1cc(OC)c2c(=O)c(OCCOc3cc4c(Nc5ccc(F)c(Cl)c5)ncnc4cc3OC)c(-c3ccc(OC)c(OC)c3)oc2c1 | > 100 µM
COc1cc(O)c2c(=O)c(OC)c(-c3ccc(OC)c(OC)c3)oc2c1 [RETUSIN] | > 100 µM

test system: not listed separately; test: Cytotoxicity against human LCC-6 cells after 5 days by MTS assay; format: cell-based; conditions: LCC-6, 120 h; method in brief: as §1

SMILES | IC50
O=c1c(O)c(-c2ccc(O)c(O)c2)oc2cc(O)cc(O)c12 [QUERCETIN] | > 100 µM
COc1cc(OC)c2c(=O)c(O[C@@H]3O[C@H](CO[C@@H]4O[C@@H](C)[C@H](OC)[C@@H](OC)[C@H]4OC)[C@@H](OC)[C@H](OC)[C@H]3OC)c(-c3ccc(OC)c(OC)c3)oc2c1 | > 100 µM
COc1cc(OC)c2c(=O)c(OC(=O)c3cc(OC)c(OC)c(OC)c3)c(-c3ccc(OC)c(OC)c3)oc2c1 | > 79 µM
COc1cc(OC)c2c(=O)c(OCCOC(=O)c3ccc(OC)c(OC)c3)c(-c3ccc(OC)c(OC)c3)oc2c1 | > 100 µM
COc1cc(OC)c2c(=O)c(OCCn3cnc4c(N)ncnc43)c(-c3ccc(OC)c(OC)c3)oc2c1 | > 100 µM
COc1cc(OC)c2c(=O)c(OCCn3cnc4c(=O)n(C)c(=O)n(C)c43)c(-c3ccc(OC)c(OC)c3)oc2c1 | > 100 µM
COc1cc(OC)c2c(=O)c(OCCOc3cc4c(Nc5ccc(F)c(Cl)c5)ncnc4cc3OC)c(-c3ccc(OC)c(OC)c3)oc2c1 | > 100 µM
COc1cc(O)c2c(=O)c(OC)c(-c3ccc(OC)c(OC)c3)oc2c1 [RETUSIN] | > 100 µM

species on record: Homo sapiens; test: Reversal of p-glycoprotein-mediated drug resistant in human LCC-6/MDR cells assessed as potentiation of paclitaxel-induced cytotoxicity at 1 uM after 5 days by MTS assay; format: cell-based; conditions: not given
Method in brief: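 LCC6MDR cells (6000/well, DMEM with 10% FBS) given paclitaxel over a range of doses, with or without 1 μM modulator, for 5 days at 37 °C; MTS read-out. IC50 from dose–response curves, and RF = IC50 without / IC50 with 1.0 μM modulator. N = 2–4 independent experiments, mean ± SEM.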

SMILES | fold change (FC)
COc1cc(OC)c2c(=O)c(O[C@@H]3O[C@H](CO[C@@H]4O[C@@H](C)[C@H](OC)[C@@H](OC)[C@H]4OC)[C@@H](OC)[C@H](OC)[C@H]3OC)c(-c3ccc(OC)c(OC)c3)oc2c1 | 1
COc1cc(OC)c2c(=O)c(OC(=O)c3cc(OC)c(OC)c(OC)c3)c(-c3ccc(OC)c(OC)c3)oc2c1 | 2.1
COc1cc(OC)c2c(=O)c(OCCOC(=O)c3ccc(OC)c(OC)c3)c(-c3ccc(OC)c(OC)c3)oc2c1 | 6.4
COc1cc(OC)c2c(=O)c(OCCn3cnc4c(N)ncnc43)c(-c3ccc(OC)c(OC)c3)oc2c1 | 1.1
COc1cc(OC)c2c(=O)c(OCCn3cnc4c(=O)n(C)c(=O)n(C)c43)c(-c3ccc(OC)c(OC)c3)oc2c1 | 1.2
COc1cc(OC)c2c(=O)c(OCCOc3cc4c(Nc5ccc(F)c(Cl)c5)ncnc4cc3OC)c(-c3ccc(OC)c(OC)c3)oc2c1 | 1.5
COc1cc(O)c2c(=O)c(OC)c(-c3ccc(OC)c(OC)c3)oc2c1 [RETUSIN] | 3.7
